{"data": "Measurements from different studies", "target": "Protein kinase C epsilon type (PRKCE, Homo sapiens, UniProt Q02156)", "Residues used in one study (Q02156 1-737)": "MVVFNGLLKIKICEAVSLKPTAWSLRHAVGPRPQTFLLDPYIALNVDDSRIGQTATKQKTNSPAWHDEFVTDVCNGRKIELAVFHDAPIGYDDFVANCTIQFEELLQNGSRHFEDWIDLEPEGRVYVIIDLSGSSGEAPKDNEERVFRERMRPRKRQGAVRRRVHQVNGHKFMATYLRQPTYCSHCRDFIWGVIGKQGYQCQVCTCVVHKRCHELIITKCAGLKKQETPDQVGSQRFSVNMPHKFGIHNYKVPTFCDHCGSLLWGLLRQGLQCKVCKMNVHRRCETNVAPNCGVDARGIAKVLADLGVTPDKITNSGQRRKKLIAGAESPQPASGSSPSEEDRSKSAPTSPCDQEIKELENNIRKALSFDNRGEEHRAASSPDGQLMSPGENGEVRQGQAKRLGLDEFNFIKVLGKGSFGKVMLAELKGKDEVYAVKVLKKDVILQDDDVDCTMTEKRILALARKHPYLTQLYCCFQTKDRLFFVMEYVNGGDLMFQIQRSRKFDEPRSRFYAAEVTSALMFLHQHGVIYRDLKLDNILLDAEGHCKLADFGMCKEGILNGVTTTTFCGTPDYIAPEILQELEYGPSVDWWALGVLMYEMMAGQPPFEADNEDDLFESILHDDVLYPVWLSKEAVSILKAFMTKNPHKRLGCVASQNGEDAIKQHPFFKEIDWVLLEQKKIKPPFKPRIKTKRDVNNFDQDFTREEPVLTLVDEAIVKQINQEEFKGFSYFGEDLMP", "note": "Compare with care: the assays were run in different laboratories."}
{"Structure (SMILES)": "O=C(CSc1nc2nccnc2c(=O)n1CCc1ccccc1)Nc1nccs1", "assay": "enzyme activity, inhibitor", "setting": "10 µM", "quantity": "inhibition", "result": "-23%"}
{"Structure (SMILES)": "COc1cc2ncnc(Nc3ccc(Oc4ccccc4)cc3C)c2cc1OC", "assay": "enzyme activity, inhibitor", "setting": "1 µM", "quantity": "inhibition", "result": "0%"}
{"Structure (SMILES)": "O=C(Nc1cnn(-c2csc(C(=O)NC3COC3)c2)c1)Nc1c(F)cccc1Cl", "assay": "enzyme activity, inhibitor", "setting": "5 µM", "quantity": "remaining activity", "result": "94.2%"}
{"Structure (SMILES)": "Cc1cnc(NC2CCOCC2)nc1-n1cnc(C(=O)NC(CN)c2cc(F)cc(Cl)c2)c1 (centres unmarked)", "assay": "enzyme activity, inhibitor, radiometric", "setting": "1 µM", "quantity": "remaining activity", "result": "91%"}
{"Structure (SMILES)": "Cc1ccc(-n2nc(C(C)(C)C)cc2NC(=O)Nc2ccc(OCCN3CCOCC3)c3ccccc23)cc1", "assay": "enzyme activity, inhibitor", "setting": "10 µM", "quantity": "inhibition", "result": "16%"}
{"Structure (SMILES)": "O=C(Nc1cccnn1)N1CCC(=Cc2cccc(Oc3ccc(C(F)(F)F)cn3)c2)CC1", "assay": "cell-free assay, competition with immobilised ligand", "setting": "1 µM", "quantity": "remaining binding", "result": "82%"}
{"Structure (SMILES)": "O=C1NC(=O)c2cc(Nc3ccc(F)cc3)c(Nc3ccc(F)cc3)cc21", "assay": "cell-free assay", "setting": "0.5 µM", "quantity": "remaining signal", "result": "97.8%"}
{"Structure (SMILES)": "Nc1cnc(N2CCc3cc(S(=O)(=O)Nc4c(F)cc(Cl)cc4F)cc(N4CCCC4=O)c32)nc1", "assay": "cell-free assay, competition with immobilised ligand", "setting": "1 µM", "quantity": "remaining binding", "result": "100%"}
{"Structure (SMILES)": "CNC(=O)c1cc(Oc2ccc(NC(=O)Nc3ccc(Cl)c(C(F)(F)F)c3)cc2)ccn1", "assay": "cell-free assay", "setting": "0.5 µM", "quantity": "remaining signal", "result": "96.4%"}
{"Structure (SMILES)": "O=C(O)c1cc(-c2ccc(C3CCNCC3)cc2)c2ccc(-c3ccc(C(F)(F)F)cc3)cc2c1", "assay": "cell-free assay, competition with immobilised ligand", "setting": "1 µM", "quantity": "remaining binding", "result": "100%"}
{"Structure (SMILES)": "CCCS(=O)(=O)Nc1ccc(F)c(C(=O)c2c[nH]c3ncc(-c4ccc(Cl)cc4)cc23)c1F", "assay": "enzyme activity, inhibitor", "setting": "1 µM", "quantity": "inhibition", "result": "< 10%"}
{"Structure (SMILES)": "CN(C)CC#Cc1ccc(OCCCc2sc(N3CCc4cccc(C(=O)Nc5nc6ccccc6s5)c4C3)nc2C(=O)O)c(F)c1", "assay": "cell-free assay, competition with immobilised ligand", "setting": "1 µM", "quantity": "remaining binding", "result": "100%"}
{"Structure (SMILES)": "O=C(Nc1nccs1)C(c1cc(F)ccc1O)N1Cc2ccccc2C1=O (centres unmarked)", "assay": "enzyme activity, inhibitor", "setting": "1 µM", "quantity": "inhibition", "result": "14%"}
{"Structure (SMILES)": "Cn1cncc1C1=CN(c2ncnc3[nH]cnc23)CCS1", "assay": "enzyme activity, inhibitor, radiometric", "setting": "2 µM", "quantity": "inhibition", "result": "92.7%"}
{"Structure (SMILES)": "CC(C)(C)c1nc(-c2cccc(NS(=O)(=O)c3c(F)cccc3F)c2F)c(-c2ccnc(N)n2)s1", "assay": "enzyme activity, inhibitor, radiometric", "setting": "1 µM", "quantity": "remaining activity", "result": "132%"}
{"Structure (SMILES)": "CCOC(=O)c1cc2cc(-c3cc(C(=O)NCc4ccc(C(=O)O)cc4)nn3C)ccc2[nH]1", "assay": "cell-free assay, competition with immobilised ligand", "setting": "0.1 µM", "quantity": "remaining binding", "result": "90%"}
{"Structure (SMILES)": "Cc1ccc(C(=O)Nc2ccc(CN3CCN(C)CC3)c(C(F)(F)F)c2)cc1C#Cc1cnc2cccnn12", "assay": "enzyme activity", "setting": "23.5 nM", "quantity": "remaining activity", "result": "77%"}
